{"source": "the RNAGym collection of RNA variant scans (doi:10.1126/science.aae0568)", "parents": {"B1": {"name": "tRNA (parent)", "chain": "GUUCCGUUGGCGUAAUGGUAACGCGUCUCCCUCCUAAGGAGAAGACUGCGGGUUCGAGUCCCGUACGGAACG"}}, "note": "This sample holds only a part of the variants without activity.", "data": [{"variants_of": "B1", "test": "yeast fitness relative to wild type (ratio to wild type); higher = fitter; tRNA-Arg(CCU), competitive growth, 37 C, YPD", "how_it_was_run": "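For this measurement, the tRNA-Arg(CCU) gene was varied by chemical synthesis at a 3% per-site mutation rate across 69 sites, and each variant was placed at the native genomic locus in Saccharomyces cerevisiae. The pooled strains went through a 24-hour competition in YPD at 37°C in six parallel replicates, with amplicons from start and end populations read by 100-nucleotide paired-end sequencing. Darwinian fitness relative to wild type followed from the change in each genotype's frequency. Genotypes needed ≥ 100 starting reads, and estimates < 0.5 were set to 0.5.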", "values": [{"variant": "GUUCCGUUGGCGUAAUCGUAAUGCGCCUCCCUCCUAAGGAGAAGAAUGCGGGUUCGAGUCCCAUACGGAACG", "note": "[G17C C22U U26C C46A G63A]", "yeast fitness": "≤ 0.5"}, {"variant": "GUUCCGUUGGCGUAAUAGUAACGCGUCUCCCUCCUAAGGAGAAGACCGCGGGUUCGAGUCCCGUACGGAACG", "note": "[G17A U47C]", "yeast fitness": 0.774}, {"variant": "GUUCCGUUGGCGUAAUAGUAACGCGUCUCCCUCCUAAGGAGAAGACAGCGGGUUCGAGUCCCGUACGGAACG", "note": "[G17A U47A]", "yeast fitness": 0.823}, {"variant": "GUUCCGUUGGCGUAAUCGUACCGCGACUCCCUCCUAAGGAGAAGACUGCGGGUUCGAGUCCCGUACGGAACG", "note": "[G17C A21C U26A]", "yeast fitness": "≤ 0.5"}, {"variant": "GUUCCGUUGGCGUAAUAGUAACGCGUCUCCCUCCUAAGGAGAAGACGGCGGGUUCGAGUCCCGUACAGCACG", "note": "[G17A U47G G67A A69C]", "yeast fitness": 0.559}, {"variant": "GUUCCGUUGGCGUAAUAGUAACGCGUCUCCCUCCUAAGGAGAAGACUGCGGGUCCGAGUCCCGUACGGAACG", "note": "[G17A U54C]", "yeast fitness": 0.67}, {"variant": "GUUCCGUUGGCGUAAUAGUAACGCGUCUCCCUCCAAAGGAGAAAACUGCAGGUUCGAGUCCCGUACGGAACG", "note": "[G17A U35A G44A G50A]", "yeast fitness": "≤ 0.5"}, {"variant": "GUUCCGUUGGCGUAAUAGUAACGCGUCUCCCUCCGAAGGAGAAGACUGCGGGUUCGAGCCCCGUACGGAACG", "note": "[G17A U35G U59C]", "yeast fitness": "≤ 0.5"}, {"variant": "GUUCCGUUGGCGUAAUCGUAACGCGUCUCCCUCCUAAGGAGGAGACUGCGGGUUUGAGUCCCGUACGGAACG", "note": "[G17C A42G C55U]", "yeast fitness": "≤ 0.5"}, {"variant": "GUUCCGUUGGCGUAAUCGUAACGCGUCUCCCUCCUAAGGAGCAGACUGCGGGUUCGAGUACCGUACGGAACG", "note": "[G17C A42C C60A]", "yeast fitness": "≤ 0.5"}, {"variant": "GUUCCGUUGGCGUAAUCGUAAGGCGUCUCCCUCCUAAGGAGAAGACUGCGGGUUCGAGUCCCGUGCGGAACG", "note": "[G17C C22G A65G]", "yeast fitness": 0.6}, {"variant": "GUUCCGUUGGCGUAAUCGUACCGCGUCUCCCUCGUAUGGAGUAGACUGCGGGUUCGGGUCCCGUACGGAACG", "note": "[G17C A21C C34G A37U A42U A57G]", "yeast fitness": "≤ 0.5"}, {"variant": "GUUCCGUUGGCGUAAUCGUAAGGAGUCUCCCUCCUAAGGAGAAGACUGCGGGUUCGAGUCCCGUACGGAACG", "note": "[G17C C22G C24A]", "yeast fitness": "≤ 0.5"}, {"variant": "GUUCCGUUGGCGUAAUCGUAAGGCGCCUCCCUCCUAAGGAGAAGACAGCGGGUUCGAGUCCCGUAUGGAACG", "note": "[G17C C22G U26C U47A C66U]", "yeast fitness": "≤ 0.5"}, {"variant": "GUUCCGUUGGCGUAAUAGUAACGCGUCUCCCUCCUAAGGAGAAGACUGCGGGUUCGAGACCCGUACGGAACG", "note": "[G17A U59A]", "yeast fitness": 0.759}, {"variant": "GUUCCGUUGGCGUAAUCGUAAAGCGUCUCCGUCCUAAGGAGAAGACUGCGGGUUGGAGUCCCGUACGGAACG", "note": "[G17C C22A C31G C55G]", "yeast fitness": "≤ 0.5"}, {"variant": "GUUCCGUUGGCGUAAUCGUAAGGCGACUCCCUCCUAAGGAGAGGACUGCGGGUUCGAGUCUCGUUCGGAACG", "note": "[G17C C22G U26A A43G C61U A65U]", "yeast fitness": "≤ 0.5"}, {"variant": "GUUCCGUUGGCGUAAUCGUAUCGCGUCUCCCUGCUAAAGAGAAGACUGCGGAUUCGAGUCCCGUACGGAACG", "note": "[G17C A21U C33G G38A G52A]", "yeast fitness": "≤ 0.5"}, {"variant": "GUUCCGUUGGCGUAAUAGUAACGCGUCUCCCUCCGAAGGAGAAGACUCCGGGUUCGAGUCCCGUACGGAACG", "note": "[G17A U35G G48C]", "yeast fitness": 0.502}, {"variant": "GUUCCGUUGGCGUAAUCGUAAGGCGUCUCUCUCCUAAGGACAAGAUUGCGGGUUCGAGUCCCGUUCGGAACG", "note": "[G17C C22G C30U G41C C46U A65U]", "yeast fitness": "≤ 0.5"}, {"variant": "GUUCCGUUGGCGUAAUCGUAACGCGUCUCCCUCCUAAGGAGAAGCCUACGGGUUCGAGACCCGUACGGAACG", "note": "[G17C A45C G48A U59A]", "yeast fitness": 0.622}, {"variant": "GUUCCGUUGGCGUAAUCGUAAUGCGUCUCCCCCCUAAGGUGAAGACUGCGGGUUCGAGUCCCGUAUGGAACG", "note": "[G17C C22U U32C A40U C66U]", "yeast fitness": "≤ 0.5"}, {"variant": "GUUCCGUUGGCGUAAUAGUAACGCGUCUCCCUCCUAAGGAGAAGACUGCGGGGUCGAGUCCCGUACGGAACG", "note": "[G17A U53G]", "yeast fitness": 0.595}, {"variant": "GUUCCGUUGGCGUAAUCGUAAGGCGUCUCCCUCCUAAGGAGGAGAAUGCGGGUUCGAGUCCCGUACGGAACG", "note": "[G17C C22G A42G C46A]", "yeast fitness": "≤ 0.5"}, {"variant": "GUUCCGUUGGCGUAAUCGUAACGCGUCUCCCUCCUACGGCGAAGACUGCGGGUUCGAGUCUCGUACGGAACG", "note": "[G17C A37C A40C C61U]", "yeast fitness": "≤ 0.5"}, {"variant": "GUUCCGUUGGCGUAAUCGUGACGCGUCUCCCUCCUAAGGAGAAGACUGCGGGGUCGAGUCCCGUACGGAUCG", "note": "[G17C A20G U53G A70U]", "yeast fitness": "≤ 0.5"}, {"variant": "GUUCCGUUGGCGUAAUAGUAACGCGUCUCCCUCCUAAGGAGAAGACUGCGGGUUCGAGACCCGUAUGGAACG", "note": "[G17A U59A C66U]", "yeast fitness": "≤ 0.5"}, {"variant": "GUUCCGUUGGCGUAAUCGUAACGCGUCUCCCUCCUAAGGAGUAGACUGCGGGUUCGAGUCCUGUACGGAACG", "note": "[G17C A42U C62U]", "yeast fitness": 0.645}, {"variant": "GUUCCGUUGGCGUAAUCGUAGCGCGUUUCCCUGCUAAGGAGUAGACUGCGGGUUCGGGUCCCGUACGGAACG", "note": "[G17C A21G C27U C33G A42U A57G]", "yeast fitness": "≤ 0.5"}, {"variant": "GUUCCGUUGGCGUAAUCGUAGCGCGUCUCCCUACUAAGGAGAAGACUGUGGGUUCGAGUCCCGUACGGAACG", "note": "[G17C A21G C33A C49U]", "yeast fitness": "≤ 0.5"}, {"variant": "GUUCCGUUGGCGUAAUCGUAACGAGUCUCCCUCCUAAGGAGAAGACUGCGGGUUCGAGUCCCGUACGGCACG", "note": "[G17C C24A A69C]", "yeast fitness": 0.553}, {"variant": "GUUCCGUUGGCGUAAUCGUAACGCGUCUCCCUCCUAAGGAGUACUCUGCGGGUUCGAAUCCCGUACGGAACG", "note": "[G17C A42U G44C A45U G58A]", "yeast fitness": "≤ 0.5"}, {"variant": "GUUCCGUUGGCGUAAUCGUACCGCGUCUCCCUCGUAUGGAGAAGACCGCGGGUUCGAGUCCCGUACGCAACG", "note": "[G17C A21C C34G A37U U47C G68C]", "yeast fitness": "≤ 0.5"}, {"variant": "GUUCCGUUGGCGUAAUCGUAAGGCGUCUCCCUCCUCAGAAGGAGACUGCGGGUUCGAGUCCCCUACGGAACG", "note": "[G17C C22G A36C G39A A42G G63C]", "yeast fitness": 0.842}, {"variant": "GUUCCGUUGGCGUAAUCGUCACGCGUCUCCCUCCUAAGAAGAAGACUGCGGGUUCGAGUCCCGUACGGAACG", "note": "[G17C A20C G39A]", "yeast fitness": 0.528}, {"variant": "GUUCCGUUGGCGUAAUCGUAACGCGUCUCCCUCCUAAGGGGUAGACUGCGGGUUCGAGUCCUGUACGGAACG", "note": "[G17C A40G A42U C62U]", "yeast fitness": "≤ 0.5"}, {"variant": "GUUCCGUUGGCGUAAUCGUAUCGCGUCUCCCUGCUAAGGAGAAGACUGCGGGUUCGAGUCCCGUACGGAACG", "note": "[G17C A21U C33G]", "yeast fitness": "≤ 0.5"}, {"variant": "GUUCCGUUGGCGUAAUCGUAACGCGUCUCCCUCCUUAGGAGAAGACUCCGGGUCCGAGUACCGGACGGAACG", "note": "[G17C A36U G48C U54C C60A U64G]", "yeast fitness": "≤ 0.5"}]}]}
